Results reported in ChEMBL document CHEMBL4513216, “Probing the Open Global Health Chemical Diversity Library for Multistage-Active Starting Points for Next-Generation Antimalarials” (ACS Infect Dis, 2020).

Test: Toxicity liver stage against HepG2, at 10uM
Type: cell-based
Parameters: test concentration 10 uM, cell line HepG2-A16-CD81EGFP
Conditions: human, HepG2-A16-CD81EGFP cells; read-out: INHIBITION
Outline: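 Uninfected HepG2-A16-CD81EGFP cells, 3 × 10^3 per well, 1536-well, plated on prespotted compound at 10 μM final, parasite-free screening media added to match infected plates; puromycin 10 μM positive, DMSO 0.5% negative; run in parallel with 48 h PbLuc assay at 37 °C, 5% CO2; viability by CellTiter-Glo luminescence, normalized to controls.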

First: CCCN1CCCCC1C(=O)Nc1ccc(-c2nnc[nH]2)cc1 (stereo unspecified)
Second: Cc1ccc(NC(=O)N2C[C@@H]3CC[C@H]2CN(Cc2cscn2)C3)cc1
The cytotoxicity at 10 µM of the first is higher: 4.64% for the first, -7.47% for the second.

Compared with `Cc1ccc(CNC(=O)N(Cc2ccccc2F)C2CC2)cn1`, `COCCN1CC(C(=O)NCc2cccnc2-n2cccn2)CC1=O` (stereo unspecified) is higher in cytotoxicity at 10 µM: 0.0194% for the first, 3.74% for the second.

Going from `CN(CCc1ccccn1)C(=O)C(c1cccnc1)N1CCOCC1` (stereo unspecified) to `Cn1ccc(C(=O)NCc2ccc(N3CCOCC3)nc2)cc1=O`, the cytotoxicity at 10 µM falls from 2.03% to -14.3%.

First: COc1ccc(-n2cc(CCO)cn2)cc1C(N)=O
Second: Cc1ccc(NC(=O)N(C)Cc2cnn(C)c2)c(C)c1
The cytotoxicity at 10 µM of the first is higher: 5.97% for the first, -10.7% for the second.

First: CCC[C@H]1CN(S(=O)(=O)c2c(C)noc2C)C[C@@H]1N
Second: CCn1nc2c(cc1=O)CN(Cc1nc(C)c(C)o1)CC2
The cytotoxicity at 10 µM of the first is higher: -0.288% for the first, -3.59% for the second.

First: Cc1ccccc1C1(O)CCN(C(=O)CCc2cn3ccccc3n2)C1 (stereo unspecified)
Second: Cc1cnn(CC2CCCN2C(=O)c2cc(O)nc3ccccc23)c1 (stereo unspecified)
The cytotoxicity at 10 µM of the first is higher: -3.18% for the first, -6.5% for the second.

First: CC(NC(=O)c1cc2n(n1)CCCN(C)C2)c1cn2ccsc2n1 (stereo unspecified)
Second: CC(C)c1nnc2n1CCN(C(=O)COc1ccc(C(N)=O)cc1)C2
The cytotoxicity at 10 µM of the first is lower: -2.51% for the first, 0.0102% for the second.

Compared with `CS(=O)(=O)NCC1(O)CCCN(C(=O)CCn2cc(Cl)cn2)CC1` (stereo unspecified), `CNC(=O)N1CCC(NC(=O)c2cnn(C)c2)CC1` is higher in cytotoxicity at 10 µM: -144% for the first, -1.35% for the second.

Compared with `N[C@H]1CN(S(=O)(=O)Cc2ccccc2)C[C@@H]1C1CC1`, `C[C@@H]1CN(CCc2ccccc2)C[C@]12CCN(CC(=O)N(C)C)C2=O` is higher in cytotoxicity at 10 µM: -133% for the first, -4.19% for the second.

Going from `Cc1cc(C[C@@H]2COC[C@@H]2NC(=O)CN2CCCCCC2)on1` to `O=c1occ(CN2CCCCCC2)c(O)c1CN1CCOCC1`, the cytotoxicity at 10 µM falls from 1.29% to -8.2%.

Going from `CO[C@H]1CN(Cc2cc(Cn3cncn3)c(C)cc2C)CC[C@H]1N` to `Cc1cc(NC(=O)CN2CCC(N(C)Cc3ncc(C)o3)C2)n(C)n1` (stereo unspecified), the cytotoxicity at 10 µM rises from -7.29% to -6.49%.

First: Cc1nc(O)cc(CN2C[C@H](NS(=O)(=O)N(C)C)[C@@H](C3CC3)C2)n1
Second: Cc1nc(C2CCCN(C(=O)c3ccc(S(C)(=O)=O)cc3)C2)no1 (stereo unspecified)
The cytotoxicity at 10 µM of the first is higher: -5.01% for the first, -11.3% for the second.

Going from `Cc1ccc(C(CNC(=O)c2cc(CC(C)C)nn2C)N(C)C)cc1` (stereo unspecified) to `Cc1ccc(C(=O)NCc2ccnc(N(C)C)c2)c(C)c1`, the cytotoxicity at 10 µM falls from -3.34% to -11.1%.

Going from `Cc1nn(C)c(C)c1CCC(=O)N1CC(c2cccnc2)C1` to `Cc1nn(C)c(Cl)c1C1CCCN1C(=O)c1ccoc1C` (stereo unspecified), the cytotoxicity at 10 µM falls from -4.84% to -8.18%.

First: CCC(C)N(CC)C(=O)c1ccc2[nH]nnc2c1 (stereo unspecified)
Second: CN(Cc1cccc(C(N)=O)c1)Cc1nc2c(cnn2C)c(=O)[nH]1
The cytotoxicity at 10 µM of the first is higher: 10.5% for the first, -2.97% for the second.

Compared with `COc1cccc(OC2CN(C(=O)c3ccoc3C)C2)c1`, `Cc1cccc(-c2c[nH]c(C3CCCN3)n2)c1` (stereo unspecified) is lower in cytotoxicity at 10 µM: 9.21% for the first, -11.4% for the second.

Compared with `COCCCN(C)c1nc(-c2ccncc2)nc2c1CCN(C(C)=O)C2`, `COCCN(C)C(C)c1cccc(S(N)(=O)=O)c1` (stereo unspecified) is lower in cytotoxicity at 10 µM: -1.16% for the first, -28% for the second.

First: Cc1noc(C(C)C)c1C(=O)NCc1ccc2c(c1)OCCO2
Second: Cc1ccccc1SCC(=O)NS(=O)(=O)c1ccc2c(c1)OCCO2
The cytotoxicity at 10 µM of the first is higher: 3.24% for the first, -1.22% for the second.

Compared with `CCc1nnc(CN2CCCC2Cn2cc(C)cn2)o1` (stereo unspecified), `CC(C)(C)c1nc(CN2CCOC(Cn3cccn3)C2)no1` (stereo unspecified) is lower in cytotoxicity at 10 µM: -6.64% for the first, -18.5% for the second.

Going from `O=C(NCC1CCCOC1)c1ccc(-c2ccccc2)[nH]c1=O` (stereo unspecified) to `CCS(=O)(=O)c1ccccc1N1CCC(NC(=O)NC2CCCC2)CC1`, the cytotoxicity at 10 µM falls from -12.2% to -16%.

First: Cc1ncccc1CNCC1CCN(CC(C)O)CC1 (stereo unspecified)
Second: CN1CCN(C(=O)NC2CCCC2)Cc2cccnc21
The cytotoxicity at 10 µM of the first is lower: -5.59% for the first, -0.123% for the second.

Going from `CCC(O)CN1CCN(C(=O)c2cccc3[nH]ncc23)CC1` (stereo unspecified) to `CCn1cncc1CN1CCN(CC2(c3ccc(C)cc3)CC2)CC1`, the cytotoxicity at 10 µM rises from -11.2% to -10.7%.

Going from `COCC(=O)N1CCC2(CCc3ccc(F)cc32)CC1` to `Cc1nc(CN2C(=O)CCC23CCN(Cc2ccoc2)CC3)cs1`, the cytotoxicity at 10 µM rises from -148% to -0.902%.

First: CCOC(=O)CSc1nnc(C(N)CC(C)C)o1 (stereo unspecified)
Second: CC(NCc1ccc(C(N)=O)cc1)c1ccc(Cl)c(Cl)c1 (stereo unspecified)
The cytotoxicity at 10 µM of the first is lower: -8.32% for the first, 8.8% for the second.

First: Cc1cc(CN2C[C@@H](N3CCN(C)CC3)[C@H]3OCCC[C@H]32)oc1C
Second: CN1CCN(C(=O)c2n[nH]c3c2CN(C2CCOCC2)CC3)CC1
The cytotoxicity at 10 µM of the first is lower: -132% for the first, 3.41% for the second.

Going from `Cc1ncsc1CN1C[C@@H](OCc2ccccn2)[C@H]2OCCC[C@H]21` to `O=C(CC1CC1)N[C@@H]1CN(c2ncccn2)C[C@@H]2CCCO[C@@H]21`, the cytotoxicity at 10 µM rises from -141% to 9.87%.

Compared with `CC(C)(C)NC(=O)CN1CCNCC1`, `CCn1cc(-n2cc3nc(N4CCCC4)[nH]cc-3c2=O)cn1` is higher in cytotoxicity at 10 µM: -143% for the first, 2.77% for the second.

First: Cc1nc(CN2Cc3nccn3CC(CN3CCCC3)C2)cs1 (stereo unspecified)
Second: Cc1nc(CN2CC3(CCN(c4ncc(F)cn4)C3)CC2=O)cs1 (stereo unspecified)
The cytotoxicity at 10 µM of the first is lower: 2.43% for the first, 3.25% for the second.
